ROCK2 blocker: blocks human Rho kinase 2 activity | purified ROCK2, Kinase-Glo ATP depletion luminescence | hit rate 0.35% among 60,000 | AID 604 | inhibition, % at 6 µM;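 active means inhibition above the screen-wide mean inhibition plus 3 SD, cut at about 18% in these data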;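 further: plate controls were DMSO wells for no effect and Y-27632 control wells after no-enzyme background subtraction for full effect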
Hsp90 inh: displaces geldanamycin probe from tumor Hsp90 | P07900 | AID 429 | hit rate 0.35% among 64,000 | NCI-N417 lysate Hsp90, Cy3B-geldanamycin FP displacement | inhibition, % at 30 µM;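 active means inhibition above 50%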;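 further: 0% = tracer plus lysate wells and 100% = tracer alone without lysate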
TNAP act mid DEA: activates human TNAP at intermediate phosphate acceptor concentration; P05186; purified TNAP, CDP-star luminescence, 100 mM DEA, 30 min; stronger effect = higher value; scale: 0 levamisole-inhibited, 1 vehicle-only enzyme; activation factor at 20 µM; 64,000 tested, under 10 active; AID 813;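 active means activation factor of at least 2 at 20 µM, relative to controls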
Target sequence (P05186 whole entry, looked up): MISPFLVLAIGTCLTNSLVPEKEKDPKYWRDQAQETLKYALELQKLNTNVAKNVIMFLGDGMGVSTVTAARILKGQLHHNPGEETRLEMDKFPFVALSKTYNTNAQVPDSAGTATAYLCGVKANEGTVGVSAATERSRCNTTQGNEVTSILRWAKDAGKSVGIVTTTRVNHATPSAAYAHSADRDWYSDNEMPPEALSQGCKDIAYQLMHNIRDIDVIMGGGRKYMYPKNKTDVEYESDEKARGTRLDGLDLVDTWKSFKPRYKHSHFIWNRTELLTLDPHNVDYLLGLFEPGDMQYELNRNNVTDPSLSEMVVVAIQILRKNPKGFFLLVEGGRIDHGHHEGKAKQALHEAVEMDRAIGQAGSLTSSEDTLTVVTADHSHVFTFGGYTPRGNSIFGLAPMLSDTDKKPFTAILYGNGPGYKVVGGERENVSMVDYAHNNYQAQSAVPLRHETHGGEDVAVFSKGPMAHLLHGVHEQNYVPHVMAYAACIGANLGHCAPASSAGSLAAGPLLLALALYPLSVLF
PKA inh: PKA (human) kinase inhibition; P17612; PKA Kemptide phosphorylation, Kinase-Glo ATP luminescence; inhibition, % at 6 µM; hit rate 0.1% among 65,000; AID 524;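 active means inhibition above the screen-wide mean inhibition plus 3 SD, cut at about 21% in these data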
HEK293 NFkB inh: lowers PMA/ionomycin-induced NF-kB signal in HEK293 cells; HEK-293 NF-kB luciferase reporter, luminescence; inhibition, % at 3 µM; hit rate 0.21% among 62,000;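 active means inhibition above the mean of all tested compounds plus 3 SD, cut at about 40% in these data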;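 further: 0% = stimulated DMSO wells and 100% = 10 µM reference inhibitor 5653914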
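Signal: luciferase luminescence; Material: HEK-293 cells with stable firefly luciferase reporter driven by four HIV NF-kB elements; Probe or stimulus: PMA with ionomycin; Replication: tested once; Times: 1 h compound pretreatment, then 16 h stimulation at 37 °C, 5% CO2; Benchmarks: DMSO and 10 µM reference inhibitor; Evaluation: per-plate % inhibition versus controls.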
JNK3 inh: inhibitors of human JNK3 kinase | P53779 | hit rate 0.61% among 60,000 | inhibition, % at 8 µM | purified JNK3 kinase activity, HTS; in the data active means inhibition above about 17%;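 further: 0% = DMSO and 100% = reference inhibitor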
Starred values were filed as active, the others as inactive; i = inactive; · = no result given. The list is not random: actives were taken first. Their share in the collection is about 0.94%.

SMILES | ROCK2 blocker | Hsp90 inh | TNAP act mid DEA | PKA inh | HEK293 NFkB inh | JNK3 inh
CS(=O)(=O)N1CCN(c2ccccc2NC(=O)Cc2ccccc2)CC1 | 6 | 2 | 0.9 | 11 | 14 | 17*
COc1ccc(CC(=O)Nc2nc3ccccc3s2)cc1S(=O)(=O)N1CCOCC1 | 6 | -3 | 0.9 | 11 | 12 | 37*
N=C1Sc2ccccc2C2=NCCCN12 | · | -2 | · | · | · | ·
c1ccc(-c2nnc(-c3ccccn3)nn2)nc1 | · | · | 1.1 | 1 | -13 | ·
O=C(O)/C=C/C(O)c1ccc(Cl)cc1 (stereo not drawn) | · | -3 | · | · | · | ·
Cc1ccnc(Nc2nc(-c3c(C)nc4sccn34)cs2)c1 | 4 | 7 | 1 | 6 | -1 | 34*
CCCCS(=N)(=O)CC[C@H](N)C(=O)O (stereo partly drawn) | · | -1 | · | · | · | ·
COc1cc2c(cc1OC)[C@@H](c1ccccc1)CN(C)CC2 | · | 0 | · | · | · | ·
COc1cc(NCCCC(C)=NO)c2ncccc2c1 | · | -6 | · | · | · | ·
CC(NC(=O)CC(O)(C(F)(F)F)C(F)(F)F)c1ccccc1 (stereo not drawn) | 4 | -1 | 0.9 | 13 | 20 | 3
COc1cc(C(=O)N2CCN(c3cc(Cl)ccc3Cl)CC2)cc(OC)c1OC | 3 | -1 | 0.8 | 2 | 43* | -3
Oc1[nH]c2ccccc2c1C=Nc1ccc2c(c1)OCCO2 | 9 | 3 | 0.8 | -3 | -77 | 35*
OC[C@H]1O[C@@H](n2cnc3c(Nc4ccccc4)ncnc32)C(O)[C@H]1O (stereo partly drawn) | · | 2 | · | · | · | ·
COc1ccccc1CNCCCCCCNCCCCCCCCNCCCCCCNCc1ccccc1OC | · | -3 | · | · | · | ·
O=C(NCc1nc2ccccc2[nH]1)c1cccs1 | 2 | -1 | 0.9 | 7 | 0 | 28*
C[N+](C)(C)CCC(=O)c1cccc2ccccc12 | · | 0 | · | · | · | ·
CCOc1ccccc1NC(=O)Cn1nnc(C(=O)NCc2ccco2)c1N | 2 | 0 | 0.9 | 6 | 42* | -3
Cc1cc(C(F)F)n2ncc(C(=O)NCc3ccccc3C(F)(F)F)c2n1 | -2 | -3 | 0.8 | -4 | 4 | 19*
CC1=C(C(=O)OCc2ccc3c(c2)OCO3)C(c2ccc(F)cc2)NC(=O)N1 (stereo not drawn) | 17 | -1 | 0.9 | 13 | 45* | 4
O=C(Cn1cnc2ccccc2c1=O)Nc1ccc2c(c1)OCCO2 | -3 | 2 | 0.9 | -4 | -10 | 3
c1ccc(CCCNc2ncnc3nc[nH]c23)cc1 | 8 | 0 | 1.3 | 22* | 2 | -1
CC(=O)c1cccc(NC(=O)C2CCCC2)c1 | · | · | 0.9 | · | · | ·
O=C1c2ccccc2-c2onc3ccc(NCCCn4ccnc4)c1c23 | 4 | 140* | 0.8 | 10 | 0 | 38*
N[C@@H](CCCC(=O)O)C(=O)O | · | -3 | · | · | · | ·
CCCCCCCC/C=C\CCCCCCCC(=O)NCCc1ccc(O)c(O)c1 | · | 84* | · | · | · | ·
SMILES | ROCK2 blocker | Hsp90 inh | TNAP act mid DEA | PKA inh | HEK293 NFkB inh | JNK3 inh
O=C(CN(Cc1ccco1)C(=O)CNS(=O)(=O)c1ccccc1)NCc1ccc(F)cc1 | -1 | -2 | 0.9 | -5 | 12 | -4
NC(=O)c1cccc(N)c1 | · | 3 | · | · | · | ·
COc1cc(C2=NOC(C(=O)Nc3ccc(C(C)=O)cc3)C2)cc(OC)c1OC (stereo not drawn) | 2 | 1 | 0.9 | 3 | 2 | 0
COc1ccccc1-c1nnc2sc(-c3ccc(N(C)C)cc3)nn12 | 2 | -4 | 1.3 | 6 | 55* | 6
CC(N)(Cc1ccc(O)c(O)c1)C(=O)O (stereo not drawn) | · | 54* | · | · | · | ·
Nc1cccc2cnccc12 | 26* | 63* | 1 | -6 | 9 | -6
Cc1cc(-n2c(C)cc(C(=O)CN3C(=O)NC4(CCCCC4)C3=O)c2C)no1 | 3 | -5 | 0.9 | 9 | 17 | 6
COc1ccc2nc(C)cc(NN=Cc3cccnc3)c2c1 | · | 1 | · | · | · | ·
CCCC(C)N(CC)CCNc1cc(OC)cc2cccnc12 (stereo not drawn) | · | 46 | · | · | · | ·
CCOC(=O)c1c(C)oc2c1c(C=NCC1CCCO1)c(O)c1ccccc12 (stereo not drawn) | -1 | 64* | 0.9 | 2 | 32 | 11
CC(C)(C)NCC(O)COc1nsnc1N1CCOCC1 (stereo not drawn) | · | 2 | · | · | · | ·
CCOc1cc(C2NC(=O)NC(C)=C2C(=O)OCc2ccccc2)ccc1O (stereo not drawn) | -2 | -4 | 0.9 | 0 | 11 | 19*
CCNC(=O)C1OC(n2cnc3c(NCc4ccccc4)ncnc32)C(O)C1O (stereo not drawn) | · | 4 | · | · | · | ·
CC(Cc1ccc(O)c(O)c1)C(C)Cc1ccc(O)c(O)c1 (stereo not drawn) | 4 | 103* | 0.6 | -2 | · | -3
CC(C)c1ccc(-c2nnn(CCC(=O)O)n2)cc1 | 1 | 2 | 1 | 6 | -4 | -6
Cc1ccc(S(=O)(=O)N2CCC(C(=O)N[C@@H](C)C(=O)Nc3ccc4c(c3)OCO4)CC2)cc1 | 16 | 65* | 0.9 | 10 | 3 | 1
O=C(O)c1cc(=O)c2ccc(Cl)cc2[nH]1 | · | 3 | · | · | · | ·
N#Cc1sc2nc3c(c(-c4ccco4)c2c1N)CCCC3 | -1 | -6 | 1 | 0 | 6 | 17*
CCOc1ccccc1C(=O)N1CCN(c2cccc(Cl)c2)CC1 | 3 | -6 | 0.8 | 4 | 40* | 0
N.N.O=C(O)C1(C(=O)O)CCC1.[Pt+2] | · | i | · | · | · | ·
Clc1ccc(COn2nnc3ccccc32)c(Cl)c1 | -2 | 0 | 0.9 | -6 | 45* | 8
COc1cc(NCC(O)CN(CC(C)C)CC(C)C)c2nc(C)ccc2c1 (stereo not drawn) | · | 5 | · | · | · | ·
CC(=O)Nc1nc(C)c(-c2csc(Nc3ccc(O)cc3)n2)s1 | 9 | 40 | 0.8 | 8 | 18 | 18*
COc1ccc(-c2cc(NCc3ccccn3)n3ncnc3n2)cc1 | · | · | 2* | -1 | 13 | ·
COc1ccc(NCc2cc3ccccc3[nH]c2=O)cc1 | 2 | 12 | 1 | 0 | · | -12
SMILES | ROCK2 blocker | Hsp90 inh | TNAP act mid DEA | PKA inh | HEK293 NFkB inh | JNK3 inh
Cc1cc(C)c(NC(=O)C[C@H](CC(=O)O)c2cccc3ccccc23)c(C(=O)N2CCC3(CCCC3)CC2)c1 | · | -1 | · | · | · | ·
Cc1cc(Cl)ccc1OCc1nc(-c2ccc(O)cc2)n[nH]1 | 27* | -5 | 0.9 | 6 | 4 | 2
C(=N\c1nc2ccccc2n1CCN1CCCCC1)/c1cccs1 | 19* | -5 | 0.9 | 5 | 5 | -2
COC(=O)c1[nH]c2ccc(C)cc2c1NC(=O)CN1CCCCC1C (stereo not drawn) | 3 | -9 | 0.9 | 3 | -3 | -8
CCOC(=O)c1cccc(C(=O)OCC)n1 | 7 | -1 | 1 | 10 | 6 | 5
CC(Sc1cccc2cccc(C(=O)O)c12)C(=O)O (stereo not drawn) | 6 | -3 | 0.9 | 10 | 12 | 2
